# Results: ChEMBL document CHEMBL1137992, “Long hydrocarbon chain keto diols and diacids that favorably alter lipid disorders in vivo” (J Med Chem, 2004)
# pIC50: −log10 of the molar value.
# Tested on: not listed separately
# Assay: Concentration required for inhibition of lipid synthesis in primary cultures of rat hepatocytes
# Assay type: functional, cell-based
# Conditions: Hepatocyte
# How it was run: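 Primary hepatocytes from male Sprague-Dawley rats (Seglen isolation), plated at 1.5×10^5 cells/cm² on collagen in serum-containing DMEM, switched to serum-free medium after 4 h, grown overnight to monolayers. Cells incubated 4 h with 0.25 μCi [1-14C]acetate/well (1 Ci/mol final) plus 0, 1, 3, 10, 30, 100 or 300 μM compound. Lipids extracted into scintillant and counted; IC50 taken from lipid synthesis rates.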
row,SMILES,pIC50
1,CC(C)(CCCCC(=O)CCCCC(C)(C)C(=O)O)C(=O)O,5.52

# Tested on: Rattus norvegicus
# Assay: Amount of non-HDL-cholesterol in obese Zucker rats at pre-treatment at a dose of 30 mg/kg/day
# Assay type: functional
# Conditions: not given
# How it was run: (§1)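 Female obese Zucker fatty rats [Crl:(Zuc)-faBR], 10–12 weeks old (400–500 g), on chow. Compound in 20% EtOH/80% PEG-200 (v/v) given by daily oral gavage. After a 6-h fast, serum was taken before dosing and at 7 days (orbital plexus), and at 14 days (cardiac puncture). Lipoprotein cholesterol came from Superose 6HR gel-filtration profiles × serum total cholesterol. Mean ± SEM.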
row,SMILES,Activity
1,CC(C)(CCCCC(=O)CCCCC(C)(C)C(=O)O)C(=O)O,48 mg/dL

# Tested on: Rattus norvegicus
# Assay: Percent decrease in nonesterified fatty acids in obese Zucker rats after 1 week of treatment at a dose of 100 mg/kg/day
# Assay type: functional
# Set-up: scale not given: the % may be the effect or the level left
# Conditions: not given
# How it was run: (§2)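 Female Zucker fatty rats [Crl:(Zuc)-faBR], 10–12 weeks, 400–500 g, acclimated 7 days on chow. Compound or vehicle (20% EtOH/80% PEG-200) given by daily oral gavage for 2 weeks, 0–100 mg/kg/day. After a 6 h fast, blood was taken before dosing, at 1 wk and at 2 wk. Serum lipids, NEFA and insulin (ELISA) were measured; glucose by glucometer. HDL/non-HDL-C came from Superose 6 gel-filtration profiles. Values are % change from pretreatment, mean ± SEM.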
row,SMILES,Activity
1,CC(C)(CCCCC(=O)CCCCC(C)(C)C(=O)O)C(=O)O,-33%

# Tested on: Rattus norvegicus
# Assay: Amount of insulin in obese Zucker rats after 2 weeks of treatment at a dose of 100 mg/kg/day
# Assay type: functional
# Conditions: not given
# How it was run: (§3)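 Female obese Zucker rats [Crl:(Zuc)-faBR], 400–500 g, given daily oral gavage in 20% EtOH/80% PEG-200 for up to 14 days. After a 6-h fast, serum was collected pretreatment and at day 7 (orbital bleed) and day 14 (cardiac puncture) and stored at -80 °C. Insulin was measured by ELISA. Values are mean ± SEM.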
row,SMILES,Activity
1,CC(C)(CCCCC(=O)CCCCC(C)(C)C(=O)O)C(=O)O,9.5 ng/mL

# Tested on: Rattus norvegicus
# Assay: Amount of non-HDL-cholesterol in obese Zucker rats at pre-treatment at a dose of 0 mg/kg/day
# Assay type: functional
# Conditions: not given
# How it was run: as §1
row,SMILES,Activity
1,CC(C)(CCCCC(=O)CCCCC(C)(C)C(=O)O)C(=O)O,40 mg/dL

# Tested on: Rattus norvegicus
# Assay: Amount of insulin in obese Zucker rats at pre-treatment at a dose of 0 mg/kg/day
# Assay type: functional
# Conditions: not given
# How it was run: as §3
row,SMILES,Activity
1,CC(C)(CCCCC(=O)CCCCC(C)(C)C(=O)O)C(=O)O,9.8 ng/mL

# Tested on: Rattus norvegicus
# Assay: Amount of insulin in obese Zucker rats at pre-treatment at a dose of 100 mg/kg/day
# Assay type: functional
# Conditions: not given
# How it was run: as §3
row,SMILES,Activity
1,CC(C)(CCCCC(=O)CCCCC(C)(C)C(=O)O)C(=O)O,8.1 ng/mL

# Tested on: Rattus norvegicus
# Assay: Amount of triglycerides in obese Zucker rats at pre-treatment at a dose of 0 mg/kg/day
# Assay type: functional
# Conditions: not given
# How it was run: (§4)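 Female Zucker fatty rats [Crl:(Zuc)-faBR], 10–12 weeks old (400–500 g), dosed once daily by oral gavage in 20% EtOH/80% PEG-200 for up to 14 days. After a 6-h fast, serum was taken pre-dose, at day 7 (orbital venous plexus, O2/CO2 anaesthesia) and at day 14 (cardiac puncture), stored at −80 °C, and assayed on a Hitachi 912 automatic analyzer. Mean ± SEM.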
row,SMILES,Activity
1,CC(C)(CCCCC(=O)CCCCC(C)(C)C(=O)O)C(=O)O,130 mg/dL

# Tested on: Rattus norvegicus
# Assay: Amount of triglycerides in obese Zucker rats after 1 week of treatment at a dose of 0 mg/kg/day
# Assay type: functional
# Conditions: not given
# How it was run: as §4
row,SMILES,Activity
1,CC(C)(CCCCC(=O)CCCCC(C)(C)C(=O)O)C(=O)O,1333 mg/dL

# Tested on: Rattus norvegicus
# Assay: Amount of triglycerides in obese Zucker rats after 1 week of treatment at a dose of 10 mg/kg/day
# Assay type: functional
# Conditions: not given
# How it was run: as §4
row,SMILES,Activity
1,CC(C)(CCCCC(=O)CCCCC(C)(C)C(=O)O)C(=O)O,692 mg/dL

# Tested on: Rattus norvegicus
# Assay: Amount of triglycerides in obese Zucker rats after 1 week of treatment at a dose of 30 mg/kg/day
# Assay type: functional
# Conditions: not given
# How it was run: as §4
row,SMILES,Activity
1,CC(C)(CCCCC(=O)CCCCC(C)(C)C(=O)O)C(=O)O,826 mg/dL

# Tested on: Rattus norvegicus
# Assay: Amount of HDL-cholesterol in obese Zucker rats after 1 week of treatment at a dose of 100 mg/kg/day
# Assay type: functional
# Conditions: not given
# How it was run: (§5)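 Female Zucker fatty rats [Crl:(Zuc)-faBR], 10–12 weeks old (400–500 g), dosed once daily by oral gavage in 20% EtOH/80% PEG-200 (dose volume 0.25% of body weight). Rats were fasted 6 h and bled before dosing and at day 7 (orbital plexus), and at day 14 (cardiac puncture). Serum cholesterol fractions came from Superose 6 gel-filtration lipoprotein profiles (% peak area × serum total cholesterol). Values are mean ± SEM.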
row,SMILES,Activity
1,CC(C)(CCCCC(=O)CCCCC(C)(C)C(=O)O)C(=O)O,66 mg/dL

# Tested on: Rattus norvegicus
# Assay: Amount of HDL-cholesterol in obese Zucker rats after 2 weeks of treatment at a dose of 30 mg/kg/day
# Assay type: functional
# Conditions: not given
# How it was run: as §5
row,SMILES,Activity
1,CC(C)(CCCCC(=O)CCCCC(C)(C)C(=O)O)C(=O)O,50 mg/dL

# Tested on: Rattus norvegicus
# Assay: Amount of HDL-cholesterol in obese Zucker rats after 2 weeks of treatment at a dose of 3 mg/kg/day
# Assay type: functional
# Conditions: not given
# How it was run: as §5
row,SMILES,Activity
1,CC(C)(CCCCC(=O)CCCCC(C)(C)C(=O)O)C(=O)O,33 mg/dL

# Tested on: Rattus norvegicus
# Assay: Amount of nonesterified fatty acids in obese Zucker rats at pre-treatment at a dose of 0 mg/kg/day
# Assay type: functional
# Conditions: not given
# How it was run: as §4
row,SMILES,Activity
1,CC(C)(CCCCC(=O)CCCCC(C)(C)C(=O)O)C(=O)O,1.5 mg/dL

# Tested on: Rattus norvegicus
# Assay: Amount of non-HDL-cholesterol in obese Zucker rats after 1 week of treatment at a dose of 10 mg/kg/day
# Assay type: functional
# Conditions: not given
# How it was run: as §5
row,SMILES,Activity
1,CC(C)(CCCCC(=O)CCCCC(C)(C)C(=O)O)C(=O)O,26 mg/dL

# Tested on: Rattus norvegicus
# Assay: Amount of non-HDL-cholesterol in obese Zucker rats after 2 weeks of treatment at a dose of 0 mg/kg/day
# Assay type: functional
# Conditions: not given
# How it was run: as §5
row,SMILES,Activity
1,CC(C)(CCCCC(=O)CCCCC(C)(C)C(=O)O)C(=O)O,29 mg/dL

# Tested on: Rattus norvegicus
# Assay: Amount of non-HDL-cholesterol in obese Zucker rats after 2 weeks of treatment at a dose of 30 mg/kg/day
# Assay type: functional
# Conditions: not given
# How it was run: as §1
row,SMILES,Activity
1,CC(C)(CCCCC(=O)CCCCC(C)(C)C(=O)O)C(=O)O,43 mg/dL

# Tested on: Rattus norvegicus
# Assay: Percent increase in HDL-cholesterol in obese Zucker rats after 1 week of treatment at a dose of 100 mg/kg/day
# Assay type: functional
# Conditions: not given
# How it was run: as §2
row,SMILES,Activity
1,CC(C)(CCCCC(=O)CCCCC(C)(C)C(=O)O)C(=O)O,74%

# Tested on: Rattus norvegicus
# Assay: Percent increase in HDL-cholesterol in obese Zucker rats after 1 week of treatment at a dose of 30 mg/kg/day
# Assay type: functional
# Conditions: not given
# How it was run: as §2
row,SMILES,Activity
1,CC(C)(CCCCC(=O)CCCCC(C)(C)C(=O)O)C(=O)O,56%

# Tested on: Rattus norvegicus
# Assay: Amount of nonesterified fatty acids in obese Zucker rats after 1 week of treatment at a dose of 100 mg/kg/day
# Assay type: functional
# Conditions: not given
# How it was run: as §4
row,SMILES,Activity
1,CC(C)(CCCCC(=O)CCCCC(C)(C)C(=O)O)C(=O)O,0.81 mg/dL

# Tested on: Rattus norvegicus
# Assay: Amount of nonesterified fatty acids in obese Zucker rats after 2 weeks of treatment at a dose of 10 mg/kg/day
# Assay type: functional
# Conditions: not given
# How it was run: as §4
row,SMILES,Activity
1,CC(C)(CCCCC(=O)CCCCC(C)(C)C(=O)O)C(=O)O,1.5 mg/dL

# Tested on: Rattus norvegicus
# Assay: Amount of HDL-cholesterol in obese Zucker rats at pre-treatment at a dose of 30 mg/kg/day
# Assay type: functional
# Conditions: not given
# How it was run: as §5
row,SMILES,Activity
1,CC(C)(CCCCC(=O)CCCCC(C)(C)C(=O)O)C(=O)O,34 mg/dL

# Tested on: Rattus norvegicus
# Assay: Amount of glucose in obese Zucker rats after 1 week of treatment at a dose of 3 mg/kg/day
# Assay type: functional
# Conditions: not given
# How it was run: (§6)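 Female Zucker fatty rats [Crl:(Zuc)-faBR], 10–12 weeks old (400–500 g), gavaged daily with vehicle (20% EtOH/80% PEG-200, 0.25% of body weight) or compound. After a 6-h fast, blood glucose was read by glucometer from tail-prick blood of unanesthetized rats before dosing and after 1 and 2 weeks. Values are mean ± SEM.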
row,SMILES,Activity
1,CC(C)(CCCCC(=O)CCCCC(C)(C)C(=O)O)C(=O)O,99 mg/dL

# Tested on: Rattus norvegicus
# Assay: Amount of insulin in obese Zucker rats after 1 week of treatment at a dose of 3 mg/kg/day
# Assay type: functional
# Conditions: not given
# How it was run: as §3
row,SMILES,Activity
1,CC(C)(CCCCC(=O)CCCCC(C)(C)C(=O)O)C(=O)O,10.7 ng/mL

# Tested on: Rattus norvegicus
# Assay: Amount of triglycerides in obese Zucker rats at pre-treatment at a dose of 10 mg/kg/day
# Assay type: functional
# Conditions: not given
# How it was run: as §4
row,SMILES,Activity
1,CC(C)(CCCCC(=O)CCCCC(C)(C)C(=O)O)C(=O)O,1143 mg/dL

# Tested on: Rattus norvegicus
# Assay: Amount of triglycerides in obese Zucker rats at pre-treatment at a dose of 30 mg/kg/day
# Assay type: functional
# Conditions: not given
# How it was run: as §4
row,SMILES,Activity
1,CC(C)(CCCCC(=O)CCCCC(C)(C)C(=O)O)C(=O)O,1242 mg/dL

# Tested on: Rattus norvegicus
# Assay: Amount of insulin in obese Zucker rats after 1 week of treatment at a dose of 10 mg/kg/day
# Assay type: functional
# Conditions: not given
# How it was run: as §3
row,SMILES,Activity
1,CC(C)(CCCCC(=O)CCCCC(C)(C)C(=O)O)C(=O)O,7.7 ng/mL

# Tested on: Rattus norvegicus
# Assay: Amount of glucose in obese Zucker rats at pre-treatment at a dose of 0 mg/kg/day
# Assay type: functional
# Conditions: not given
# How it was run: as §6
row,SMILES,Activity
1,CC(C)(CCCCC(=O)CCCCC(C)(C)C(=O)O)C(=O)O,134 mg/dL

# Tested on: Rattus norvegicus
# Assay: Amount of glucose in obese Zucker rats at pre-treatment at a dose of 100 mg/kg/day
# Assay type: functional
# Conditions: not given
# How it was run: as §6
row,SMILES,Activity
1,CC(C)(CCCCC(=O)CCCCC(C)(C)C(=O)O)C(=O)O,110 mg/dL

# Tested on: Rattus norvegicus
# Assay: Amount of insulin in obese Zucker rats after 2 weeks of treatment at a dose of 3 mg/kg/day
# Assay type: functional
# Conditions: not given
# How it was run: as §3
row,SMILES,Activity
1,CC(C)(CCCCC(=O)CCCCC(C)(C)C(=O)O)C(=O)O,8.6 ng/mL

# Tested on: Rattus norvegicus
# Assay: Amount of non-HDL-cholesterol in obese Zucker rats after 2 weeks of treatment at a dose of 100 mg/kg/day
# Assay type: functional
# Conditions: not given
# How it was run: as §5
row,SMILES,Activity
1,CC(C)(CCCCC(=O)CCCCC(C)(C)C(=O)O)C(=O)O,22 mg/dL
